Results as given in ChEMBL document CHEMBL1135672, “QSAR evaluation of the Ch'an Su and related bufadienolides against the colchicine-resistant primary liver carcinoma cell line PLC/PRF/5(1)” (J Med Chem, 2002).
≈ marks a conversion by molar mass, not a printed value.

How the values were obtained:
Type in all cases: functional, Homo sapiens
[1] = Inhibitory activity against colchicine resistant parent primary liver carcinoma (PLC) cell line PLC/PRF/5
In short: (§1)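 PLC/PRF/5 cells were precultured 24 h at 37 °C in 5% CO₂ in 96-well plates, then given colchicine at 0.5 μg/mL. Test compounds were added in dilutions of 10⁻²–10⁻⁶ μg/mL and incubated 72 h at 37 °C in 5% CO₂. Survival was read by MTT. IC50 is the μg/mL giving 50% growth inhibition of the colchicine-resistant cells.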

[2] = Inhibitory activity against the primary liver carcinoma (PLC) cell line PLC/PRF/5
[3] = Inhibitory activity against Colchicine resistant parent primary liver carcinoma (PLC) cell line PLC/PRF/5; in short: as §1

| Structure (SMILES) | IC50 [1] [µg/mL] | IC50 [2] [µg/mL] | IC50 [3] [µg/mL] |
| --- | --- | --- | --- |
| CC(=O)O[C@H]1CC[C@]2(C)C3CC[C@]4(C)[C@@H](c5ccc(=O)oc5)[C@@H](OC(C)=O)C[C@@]4(O)C3CC[C@@H]2C1 (some centres not stated) | 21 (≈ 43.2 µM) | 7.5 (≈ 15.4 µM) |  |
| C[C@]12CCC3C(CC[C@@H]4CC(=O)CC[C@]34C)C1=CC[C@@H]2c1ccc(=O)oc1 (some centres not stated) |  | 4.9 (≈ 13.4 µM) | 7.8 (≈ 21.3 µM) |
| CC(=O)O[C@H]1[C@H]2O[C@]23[C@@H]2CC[C@@H]4C[C@H](O)CC[C@]4(C)[C@H]2CC[C@]3(C)[C@H]1c1ccc(=O)oc1 | 0.9 (≈ 2.03 µM) | 0.098 (≈ 0.221 µM) |  |
| CC(=O)O[C@@H]1C[C@]2(C)[C@@H](c3ccc(=O)oc3)CC[C@]2(O)[C@@H]2CC[C@@H]3CC(=O)CC[C@]3(C)[C@H]21 | 5.6 (≈ 12.7 µM) | 0.79 (≈ 1.79 µM) |  |
| CCOC(=O)C/C=C/C1=CO[C@]23CCC1[C@@]2(C)CC[C@H]1[C@H]3CC[C@@H]2C[C@@H](O)CC[C@@]21C | 9.5 (≈ 22.2 µM) | 7.5 (≈ 17.5 µM) |  |
| CC(=O)O[C@H]1[C@H]2O[C@]23[C@@H]2CC[C@@H]4C[C@@H](OC(=O)/C=C/c5ccccc5)CC[C@]4(C)[C@H]2CC[C@]3(C)[C@H]1c1ccc(=O)oc1 | 9.8 (≈ 17.1 µM) | 6.4 (≈ 11.2 µM) |  |
| C[C@]12CCC(=O)C[C@H]1CC[C@@H]1[C@@H]2CC[C@]2(C)[C@@H](c3ccc(=O)oc3)CC[C@]12O | 0.61 (≈ 1.59 µM) | 0.0093 (≈ 0.0242 µM) |  |
| CC(C)(C)OC(=O)NNC(=O)CCC(=O)O[C@H]1CC[C@@]2(C)[C@H](CC[C@@H]3[C@@H]2CC[C@]2(C)[C@@H](c4ccc(=O)oc4)CC[C@]32O)C1 | 0.0056 (≈ 0.00932 µM) | 0.00062 (≈ 0.00103 µM) |  |
| CC(=O)O[C@H]1CC[C@@]2(C)[C@H](CC[C@@H]3[C@@H]2CC[C@]2(C)[C@@H](C4=CC(=O)OC4)CC[C@]32O)C1 | 0.5 (≈ 1.2 µM) | 0.55 (≈ 1.32 µM) |  |
| CC(=O)O[C@H]1CC[C@@]2(C)[C@H](CC[C@@H]3[C@@H]2CC[C@]2(C)[C@@H](c4ccc(=O)oc4)[C@@H](O)[C@H]4O[C@]342)C1 | 3.4 (≈ 7.68 µM) | 0.098 (≈ 0.221 µM) |  |
| CC(=O)O[C@H]1[C@H]2O[C@]23[C@@H]2CC[C@@H]4CC(=O)CC[C@]4(C)[C@H]2CC[C@]3(C)[C@H]1c1ccc(=O)oc1 | 0.77 (≈ 1.75 µM) | 0.056 (≈ 0.127 µM) |  |
| COC(=O)CCCCCCC(=O)O[C@H]1CC[C@@]2(C)[C@H](CC[C@@H]3[C@@H]2CC[C@]2(C)[C@@H](c4ccc(=O)oc4)CC[C@]32O)C1 | 0.094 (≈ 0.169 µM) | 0.009 (≈ 0.0162 µM) |  |
| CCOC(=O)C/C=C/C1=CO[C@]23CCC1[C@@]2(C)CC[C@H]1[C@H]3CC[C@@H]2C[C@@H](OC(C)=O)CC[C@@]21C | 41 (≈ 87.1 µM) | 6.4 (≈ 13.6 µM) |  |
| CC(=O)CC1OC2C(C1C=O)[C@@]1(C)CC[C@H]3[C@@H](CC[C@@H]4C[C@@H](O)CC[C@@]43C)[C@]13O[C@H]23 (some centres not stated) | > 50 | 26 (≈ 62.4 µM) |  |
| CC(=O)O[C@H]1CC[C@@]2(C)[C@H](CC[C@@H]3[C@@H]2[C@H](O)C[C@]2(C)[C@@H](c4ccc(=O)oc4)CC[C@]32O)C1 | 0.66 (≈ 1.48 µM) | 0.06 (≈ 0.135 µM) |  |
| C[C@]12CC[C@H](OC(=O)CCCCCCC(=O)O)C[C@H]1CC[C@@H]1[C@@H]2CC[C@]2(C)[C@@H](C3=CC(=O)OC3)CC[C@]12O | 8.6 (≈ 16.2 µM) | 5.2 (≈ 9.8 µM) |  |
| C[C@]12CC[C@@H](O)C[C@H]1CC[C@@H]1[C@@H]2CC[C@]2(C)[C@@H](c3ccc(=O)oc3)CC[C@]12O | 0.077 (≈ 0.199 µM) | 0.076 (≈ 0.197 µM) |  |
| C[C@]12CC[C@H](OC(=O)CCCCCCC(=O)O)C[C@H]1CC[C@@H]1[C@@H]2CC[C@]2(C)[C@@H](c3ccc(=O)oc3)CC[C@]12O | 0.0036 (≈ 0.00663 µM) | 0.00075 (≈ 0.00138 µM) |  |

| Structure (SMILES) | IC50 [1] [µg/mL] | IC50 [2] [µg/mL] | IC50 [3] [µg/mL] |
| --- | --- | --- | --- |
| CC(=O)O[C@H]1CC[C@@]2(C)[C@H](CC[C@@H]3[C@@H]2CC[C@]2(C)[C@@H](c4ccc(=O)oc4)CC[C@]32O)C1 | 0.009 (≈ 0.021 µM) | 0.0002 (≈ 0.000467 µM) |  |
| CC(=O)O[C@H]1CC[C@@]2(C)[C@H](CC[C@@H]3[C@@H]2CC[C@]2(C)[C@@H](c4ccc(=O)oc4)[C@@H](OC(C)=O)[C@H]4O[C@]342)C1 | 0.092 (≈ 0.19 µM) | 0.04 (≈ 0.0825 µM) |  |
| COC(=O)C/C=C(\C=O)C1[C@@H](O)C(=O)[C@H]2[C@@H]3CC[C@@H]4C[C@@H](O)CC[C@]4(C)[C@H]3CC[C@]12C (some centres not stated) | > 50 | 8.4 (≈ 19.4 µM) |  |
| C[C@]12CC[C@H](O)C[C@H]1CC[C@H]1[C@H]3C(=O)C[C@H](c4ccc(=O)oc4)[C@@]3(C)CC[C@@H]12 | 12 (≈ 31.2 µM) | 0.82 (≈ 2.13 µM) |  |
| C[C@]12CC[C@H](O)C=C1CCC1C2CC[C@]2(C)[C@@H](c3ccc(=O)oc3)CC[C@]12O (some centres not stated) | 0.00032 (≈ 0.000832 µM) | 0.00031 (≈ 0.000806 µM) |  |
| C[C@]12CCC3C(CC[C@@H]4C[C@@H](O)CC[C@]34C)C1=CC[C@@H]2c1ccc(=O)oc1 (some centres not stated) | 0.9 (≈ 2.44 µM) | 0.83 (≈ 2.25 µM) |  |
| C[C@]12CC[C@H](O)C[C@H]1CC[C@@H]1[C@@H]2CC[C@]2(C)[C@@H](c3ccc(=O)oc3)CC[C@]12O [BUFALIN] | 0.00028 (≈ 0.000724 µM) | 0.00028 (≈ 0.000724 µM) |  |
| C[C@]12CC[C@H](O)C[C@H]1CC[C@@H]1[C@@H]2CC[C@]2(C)[C@@H](c3ccc(=O)oc3)C[C@H]3O[C@]132 [BUFOGENIN] | 0.076 (≈ 0.198 µM) | 0.077 (≈ 0.2 µM) |  |
| CC(=O)O[C@H]1C[C@]2(O)[C@@H]3CC[C@@H]4C[C@@H](O)CC[C@]4(C)[C@H]3CC[C@]2(C)[C@H]1c1ccc(=O)oc1 [BUFOTALIN] | 0.0026 (≈ 0.00585 µM) | 0.00034 (≈ 0.000765 µM) |  |
| CC(=O)O[C@H]1[C@H]2O[C@]23[C@@H]2CC[C@@H]4C[C@@H](O)CC[C@]4(C)[C@H]2CC[C@]3(C)[C@H]1c1ccc(=O)oc1 [CINOBUFAGIN] | 0.00092 (≈ 0.00208 µM) | 0.00074 (≈ 0.00167 µM) |  |
| CC(=O)O[C@H]1[C@H]2O[C@]23[C@@H]2CC[C@]4(O)C[C@@H](O)CC[C@]4(C)[C@H]2CC[C@]3(C)[C@H]1c1ccc(=O)oc1 [CINOBUFOTALIN] | 0.008 (≈ 0.0174 µM) | 0.001 (≈ 0.00218 µM) |  |
| C[C@]12CC[C@H](O)C[C@H]1CC[C@@H]1[C@@H]2CC[C@]2(C)[C@@H](c3ccc(=O)oc3)[C@@H](O)C[C@]12O [DESACETYLBUFOTALIN] | 0.008 (≈ 0.0199 µM) | 0.00078 (≈ 0.00194 µM) |  |
| C[C@]12CC[C@H](O)C[C@H]1CC[C@@H]1[C@@H]2CC[C@]2(C)[C@@H](c3ccc(=O)oc3)[C@@H](O)[C@H]3O[C@]132 [DESACETYLCINOBUFAGIN] | 4.8 (≈ 12 µM) | 0.52 (≈ 1.3 µM) |  |
| C[C@]12CC[C@H](O)C[C@@]1(O)CC[C@@H]1[C@@H]2CC[C@]2(C)[C@@H](c3ccc(=O)oc3)[C@@H](O)[C@H]3O[C@]132 [DESACETYLCINOBUFOTALIN] | 0.64 (≈ 1.54 µM) | 0.67 (≈ 1.61 µM) |  |
| C[C@]12CC[C@H](O)C[C@H]1CC[C@@H]1[C@@H]2CC[C@]2(C)[C@@H](C3=CC(=O)OC3)CC[C@]12O [DIGITOXIGENIN] | 0.0092 (≈ 0.0246 µM) | 0.00087 (≈ 0.00232 µM) |  |
| C[C@]12CC[C@H](O)C[C@H]1CC[C@@H]1[C@@H]2[C@H](O)C[C@]2(C)[C@@H](c3ccc(=O)oc3)CC[C@]12O [GAMABUFOTALIN] | 0.0008 (≈ 0.00199 µM) | 0.00023 (≈ 0.000571 µM) |  |
| C[C@]12CC[C@H](O)C[C@@]1(O)CC[C@@H]1[C@@H]2CC[C@]2(C)[C@@H](C3=CC(=O)OC3)CC[C@]12O [PERIPLOGENIN] | 0.75 (≈ 1.92 µM) | 0.061 (≈ 0.156 µM) |  |
| C[C@]12CC[C@H](O)C[C@@]1(O)CC[C@@H]1[C@@H]2CC[C@]2(C)[C@@H](c3ccc(=O)oc3)CC[C@]12O [TELOCINOBUFAGIN] | 0.0026 (≈ 0.00646 µM) | 0.000345 (≈ 0.000857 µM) |  |
